# Assay results published in PMC12700136 (Journal of medicinal chemistry, 2025).
# Read-outs that look alike come from different tables or passages of the source.
# Columns and labels:
# [1] = target: T1, ClpP (Homo sapiens, UniProt Q16740); assay: Thermal shift assay; assay type: binding; details: MDA-MB-468 lysates; for ClpP binding/stabilization by TSA (comparison in words): heated at 67 °C, WB
# In short: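 Test compound at increasing concentrations added to 10 μg MDA-MB-468 lysate, 15 min at 23 °C. Heated 67 °C for 3 min, precipitated 3 min at 23 °C, spun 14,000 rpm, 20 min, 4 °C. Soluble ClpP detected by anti-ClpP immunoblot against unheated and no-compound controls; quantified as mean ± SD of two independent experiments.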
# [2] = target: T1, ClpP; assay: Thermal shift assay; assay type: cell-based; details: MDA-MB-468 cells treated 30 min
# In short: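 MDA-MB-468 cells seeded at 1 million per well the day before, then exposed to test compound for 30 min at 37 °C. Washed in PBS, scraped into PBS with […] inhibitors, heated 67 °C for 3 min, lysed by freeze–thaw, spun 14,000 rpm 20 min at 4 °C. Soluble ClpP immunoblotted; normalized quantification, mean ± SD of two independent experiments.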
# [3] = target: purified human ClpP (hClpP) (Homo sapiens, UniProt Q16740); assay: Differential scanning fluorimetry; assay type: binding; details: vs DMSO
# In short: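 Human ClpP lacking mitochondrial sequence, expressed in E. coli BL21(DE3) as N-terminal 2x(His6-thrombin)-SUMO-TEV fusion (1 mM IPTG, 4 h, 37 °C), cobalt-resin purified. Protein at 0.5 mg/mL final in 25 mM Tris-HCl pH 7.5 with SYPRO Orange; held 25 °C 2 min, ramped 25–95 °C at 0.05 °C/s. ΔTm versus DMSO; mean ± SD, four independent experiments.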
# [4] = tested on: DAP13; assay: DAP13 degradation assay; assay type: cell-based, human; details: 24 h, MDA-MB-468 cells; for DAP13 degraded: 25 nM; for DAP13 degradation at high concentrations: 100, 150 and 200 nM
# [5] = tested on: MDA-MB-468 cells; assay: Seahorse mitochondrial respiration assay; assay type: cell-based, human; details: 50 nM for 12, 24 and 48 h
# In short: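 Cells were plated at 250,000 per well and treated for 12, 24 or 48 h. One hour before reading, medium was changed to XF DMEM (1 mM pyruvate, 2 mM glutamine, 10 mM glucose, pH 7.4). The Mito Stress Test used final 1 μM oligomycin, 1 μM FCCP and 0.5 μM antimycin A. OCR was read at baseline and after sequential oligomycin, FCCP and rotenone additions.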
# [6] = tested on: MDA-MB-468 cells; assay: Western blot analysis of apoptosis markers; assay type: cell-based, human; details: 1 μM, 72 h
# In short: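 MDA-MB-468 cells exposed to vehicle or 1 μM test compound for 72 h. Lysates probed by immunoblot for apoptosis markers including caspase-3. Blots representative of two independent experiments.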
# [7] = tested on: MDA-MB-468 cells; assay: Flow-cytometry-based apoptosis detection; assay type: cell-based, human; details: 1 μM, 72 h
# In short: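 MDA-MB-468 cells given DMSO or 1 μM test compound for 72 h at 37 °C, 5% CO2. Washed twice in FACS buffer (50 mM PBS, 2 mM EDTA, 2% FBS), stained with fixable viability dye eFluor 780 for 30 min at 4 °C, washed, then analysed by flow cytometry for dead-cell labelling.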
# [8] = tested on: MDA-MB-468 cells; assay: Viability assay; assay type: cell-based, human; details: for IC50: read-out: IC50 (viability)
# In short: (§1)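 Cells (DMEM/F12 + GlutaMax, 10% FBS, 1% pen-strep) seeded at 5,000 per well 24 h before dosing, in quadruplicate. Medium replaced with test compound-containing medium for 72 h. Viability read after 3 h AlamarBlue incubation by colorimetric change, normalized to vehicle control. IC50 from curves; mean ± SD of three independent experiments.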
# [9] = tested on: MDA-MB-231 cells; assay: Viability assay; assay type: cell-based, human; details: MDA-MB-231, 72 h; for IC50: read-out: IC50 (viability)
# In short: as §1
# [10] = tested on: SK-BR-3 cells; assay: Viability assay; assay type: cell-based, human; details: SK-BR-3, 72 h; for IC50: read-out: IC50 (viability)
# In short: as §1
# [11] = tested on: MCF-7 cells; assay: Viability assay; assay type: cell-based, human; details: for IC50: read-out: IC50 (viability)
# In short: as §1
# [12] = tested on: BT-474 cells; assay: Viability assay; assay type: cell-based, human; details: BT-474, 72 h; for IC50: read-out: IC50 (viability)
# In short: as §1
# [13] = tested on: ONC212-resistant MDA-MB-468 cells; assay: Viability assay; assay type: cell-based, human; details: for IC50: read-out: IC50 (viability); for increase in the IC50 value, resistant vs wild-type cells: ONC212-resistant vs wild-type MDA-MB-468, 72 h
# In short: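 Resistant MDA-MB-468 line selected by continuous 50 nM reference ClpP agonist, medium changed every 3 days. Cells expanded drug-free and re-exposed over several cycles until growth exceeded death. Wild-type and resistant cells seeded at 5,000 per well, quadruplicate, and dosed 72 h. AlamarBlue read after 3 h, normalized to vehicle; mean ± SD, three independent experiments.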
# [14] = Mouse pharmacokinetic study; assay type: in vivo; details: Swiss albino mice, single IP administration, 50 mg/kg
# In short: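 Three male Swiss Albino mice received a single intraperitoneal dose in 100% v/v normal saline. About 60 μL of blood was drawn at 0.5, 2 and 8 h. Plasma was stored at −70 °C until a fit-for-purpose LC-MS/MS assay. Concentrations are the average of the 3 mice, with ± SEM.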
# [15] = tested on: cancer cells; details: cited from earlier work
# T1 sequence (Q16740 57-277): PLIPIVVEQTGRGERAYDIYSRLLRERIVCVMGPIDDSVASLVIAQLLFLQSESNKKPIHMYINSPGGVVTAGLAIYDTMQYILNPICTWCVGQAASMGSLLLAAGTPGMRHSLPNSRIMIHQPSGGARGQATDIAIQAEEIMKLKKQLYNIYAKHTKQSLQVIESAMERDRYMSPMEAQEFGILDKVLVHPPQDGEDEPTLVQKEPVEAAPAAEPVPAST
# Chain of purified human ClpP (hClpP) (Q16740 57-277): as above
smiles,measurement,setting,value
"N#Cc1cccc(CN2CCC3=C(C2)C(=O)N(Cc2ccc(C(F)(F)F)cc2CCCCCN)C2=NCCN23)c1 [Compound 2, 3-((4-(2-(5-Aminopentyl)-4-(trifluoromethyl)benzyl)-5-oxo-1,2,4,5,8,9-hexahydroimidazo[1,2-a]pyrido[3,4-e]pyrimidin-7(6H)-yl)methyl)benzonitrile]",improvement in ClpP binding compared to ONC212 and compound 1,[1]; TSA,approximately 2 fold
"NCCCCCc1cc(F)ccc1CN1C(=O)C2=C(CCN(Cc3ccccc3)C2)N2CCN=C12 [Compound 3, 4-(2-(5-Aminopentyl)-4-fluorobenzyl)-7-benzyl-2,4,6,7,8,9-hexahydroimidazo[1,2-a]pyrido[3,4-e]pyrimidin-5(1H)-one]",ClpP binding/stabilization by TSA (comparison in words),[1],weaker ClpP binding
"N#Cc1cccc(CN2CCC3=C(C2)C(=O)N(Cc2ccc(C(F)(F)F)cc2OCCN)C2=NCCN23)c1 [Compound 9, 3-((4-(2-(2-Aminoethoxy)-4-(trifluoromethyl)benzyl)-5-oxo-1,2,4,5,8,9-hexahydroimidazo[1,2-a]pyrido[3,4-e]pyrimidin-7(6H)-yl)methyl)benzonitrile]",concentration at which ClpP was stabilized (TSA),[1],0.313 µM
same,ClpP binding/stabilization by TSA (comparison in words),[1],superior stabilization of ClpP
same,concentration at which ClpP was stabilized (TSA in live cells),[2],0.08 µM
same,thermal shift of purified hClpP (DSF),[3],very significant thermal shift
same,DAP13 degraded,[4],more than 50%
same,DAP13 degradation at high concentrations,[4],degraded DAP13
same,"effect on basal respiration, ATP generation and maximal respiration",[5],"reduced basal respiration, ATP generation and maximal respiration at all time points tested"
same,cleaved caspase 3 and cleaved PARP levels,[6],increased the cleaved caspase 3 and cleaved PARP levels
same,protein levels of full-length caspase 3 and PARP,[6],reduction
same,late-stage apoptosis (eFluor 780),[7],effectively induced late-stage apoptosis
same,IC50,"[8]; Homo sapiens, MDA-MB-468, 72 h",10.6 nM
same,fold improvement of IC50 vs ONC212,"[8]; MDA-MB-468, 72 h",approximately 3.5 fold
same,IC50,[9]; Homo sapiens,13.9 nM
same,fold improvement of IC50 vs ONC212,[9],approximately 3.5 fold
same,IC50,[10]; Homo sapiens,11.5 nM
same,fold improvement of IC50 vs ONC212,[10],approximately 10 fold
same,IC50,"[11]; Homo sapiens, MCF7, 72 h",7 nM
same,fold improvement of IC50 vs ONC212,"[11]; MCF-7, 72 h",approximately 9 fold
same,fold improvement of IC50 vs ONC212,[12],approximately 4 fold
same,IC50,[12]; Homo sapiens,8 nM
same,IC50,"[13]; Homo sapiens, MDA-MB-468, 72 h",27.7 nM
same,"increase in the IC50 value, resistant vs wild-type cells",[13],2.6 fold
same,bioavailability (plasma concentrations),[14],bioavailable in mice via IP injection
same,tolerability,[14],well tolerated
"CNC(=O)CN(C)CCCCCc1cc(C(F)(F)F)ccc1CN1C(=O)C2=C(CCN(Cc3cccc(C#N)c3)C2)N2CCN=C12 [Compound 8, 2-((5-(2-((7-(3-Cyanobenzyl)-5-oxo-1,2,6,7,8,9-hexahydroimidazo[1,2-a]pyrido[3,4-e]pyrimidin-4(5H)-yl)-methyl)-5-(trifluoromethyl)phenyl)pentyl)(methyl)amino)-N-methylacetamide]",ClpP binding/stabilization by TSA (comparison in words),[1],recovered to the same level as that of compound 2
"CN(C)CCCCCc1cc(C(F)(F)F)ccc1CN1C(=O)C2=C(CCN(Cc3cccc(C#N)c3)C2)N2CCN=C12 [Compound 7, 3-((4-(2-(5-(Dimethylamino)pentyl)-4-(trifluoromethyl)-benzyl)-5-oxo-1,2,4,5,8,9-hexahydroimidazo[1,2-a]pyrido[3,4-e]pyrimidin-7(6H)-yl)methyl)benzonitrile]",ClpP binding/stabilization by TSA (comparison in words),[1],recovered to the same level as that of compound 2
"CC(=O)NCCCCCc1cc(C(F)(F)F)ccc1CN1C(=O)C2=C(CCN(Cc3cccc(C#N)c3)C2)N2CCN=C12 [Compound 6, N-(5-(2-((7-(3-Cyanobenzyl)-5-oxo-1,2,6,7,8,9-hexahydroimidazo[1,2-a]pyrido[3,4-e]pyrimidin-4(5H)-yl)-methyl)-5-(trifluoromethyl)phenyl)pentyl)acetamide]",ClpP binding/stabilization by TSA (comparison in words),[1],much reduced binding to ClpP
"O=C1C2=C(CCN(Cc3ccccc3)C2)N2CCN=C2N1Cc1ccc(C(F)(F)F)cc1 [ONC212, reference compound]",concentration at which ClpP was stabilized (TSA),[1],≥ 2.5 µM
same,concentration at which ClpP was stabilized (TSA in live cells),[2],0.63 µM
same,thermal shift of purified hClpP (DSF),[3],very significant thermal shift
same,DAP13 degraded,[4],did not significantly degrade DAP13
same,DAP13 degradation at high concentrations,[4],degraded DAP13
same,"effect on basal respiration, ATP generation and maximal respiration",[5],significantly affected these mitochondrial functions only at 48 h
same,protein levels of full-length caspase 3 and PARP,[6],reduction
same,late-stage apoptosis (eFluor 780),[7],effectively induced late-stage apoptosis
same,IC50,"[8]; MDA-MB-468 (wild-type), 72 h",35.2 nM
same,IC50,[9],50.5 nM
same,IC50,[10],115 nM
same,IC50,"[11]; MCF-7, 72 h",63.7 nM
same,IC50,[12],32.7 nM
same,"increase in the IC50 value, resistant vs wild-type cells",[13],approximately 10 fold
same,IC50,"[13]; ONC212-resistant MDA-MB-468, 72 h",351 nM
"CC(=O)NCCOc1cc(C(F)(F)F)ccc1CN1C(=O)C2=C(CCN(Cc3cccc(C#N)c3)C2)N2CCN=C12 [Compound 10, N-(2-(2-((7-(3-Cyanobenzyl)-5-oxo-1,2,6,7,8,9-hexahydroimidazo[1,2-a]pyrido[3,4-e]pyrimidin-4(5H)-yl)-methyl)-5-(trifluoromethyl)phenoxy)ethyl)acetamide]",ClpP binding/stabilization by TSA (comparison in words),[1],decreased ClpP binding compared to 9 but similar to ONC212
Cc1ccccc1CN1C(=O)C2=C(CCN(Cc3ccccc3)C2)N2CCN=C12 [ONC201],concentrations required to significantly affect cancer cell survival,[15],micromolar range
"CC(=O)NCCCCCc1cc(C(F)(F)F)ccc1CN1C(=O)C2=C(CCN(Cc3ccccc3)C2)N2CCN=C12 [Compound 5, N-(5-(2-((7-Benzyl-5-oxo-1,2,6,7,8,9-hexahydroimidazo[1,2-a]pyrido[3,4-e]pyrimidin-4(5H)-yl)methyl)-5-(trifluoromethyl)-phenyl)pentyl)acetamide]",ClpP binding/stabilization by TSA (comparison in words),[1],much reduced binding to ClpP
"NCCCCCc1cc(C(F)(F)F)ccc1CN1C(=O)C2=C(CCN(Cc3ccccc3)C2)N2CCN=C12 [Compound 1, 4-(2-(5-Aminopentyl)-4-(trifluoromethyl)benzyl)-7-benzyl-2,4,6,7,8,9-hexahydroimidazo[1,2-a]pyrido[3,4-e]pyrimidin-5(1H)-one]",ClpP binding/stabilization by TSA (comparison in words),[1],marginally improved binding to ClpP compared to ONC212
